# How the values were obtained:
# [1] = Unbound fraction in dog plasma; format: ADME, cell-free, Canis lupus familiaris
# [2] = target: Organic anion transporter 3 (Homo sapiens, UniProt Q8TCC7); assay: Inhibition of OAT3 (unknown origin)
# [3] = Clearance in rat liver microsomes; format: ADME, Microsome
# [4] = Volume of distribution at steady state in ICR mouse at 1 mg/kg, iv by LC-MS/MS analysis; format: ADME, organism-based; conditions: in vivo, read-out: Vdss
# Procedure, shortened: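 Three ICR mice per arm. iv dose 1 mg/kg in 5% DMA in water; oral dose 10 mg/kg in 0.5% MC. Plasma was processed by protein precipitation, diluted with water and quantified by LC-MS/MS (C18 column, acetonitrile/0.1% formic acid gradient). Values are means of three animals.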
# [5] = Half life in Beagle dog at 1 mg/kg, iv by LC-MS/MS analysis; format: ADME, organism-based, Canis lupus familiaris; conditions: in vivo
# Procedure, shortened: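 Three Beagle dogs; iv dose 1 mg/kg in 25% DMA in water; oral dose 2 mg/kg in 0.5% CMC-Na. Plasma drug concentrations are measured by LC–MS/MS. Values are the mean of three dogs.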
# [6] = AUC (0 to infinity) in Sprague-Dawley rat at 2 mg/kg, iv by LC-MS/MS analysis; format: ADME, organism-based; parameters: time infinity, route intravenous, dose 2 mg/kg; conditions: in vivo
# Procedure, shortened: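 Sprague-Dawley rats (n=3) get 2 mg/kg iv formulated in 38% DMA in water. Plasma is protein-precipitated and quantified by LC–MS/MS (C18, acetonitrile/0.1% formic acid gradient). Parameters are means of the three rats.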
# [7] = Ratio of drug level in brain to plasma of C57BL/6 mouse brain at 10 mg/kg, po after 1 hrs; format: ADME, organism-based
# Procedure, shortened: (§1)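 C57BL/6 mice were given 10 mg/kg po in 0.5% MC and sampled at 1, 2 and 4 h. Brain was homogenized in 3 volumes of saline, and brain and plasma were protein-precipitated with acetonitrile, then measured by LC-MS/MS. Brain (ng/g) was expressed as a percentage of plasma (ng/mL). Values are means of three mice.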
# [8] = Ratio of drug level in brain to plasma of C57BL/6 mouse brain at 10 mg/kg, po after 4 hrs; format: ADME, organism-based; procedure, shortened: as §1
# [9] = Clearance in ICR mouse at 1 mg/kg, iv by LC-MS/MS analysis; format: ADME, organism-based; conditions: in vivo
# Procedure, shortened: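 Male/female unspecified ICR mice, n=3 per route. Intravenous 1 mg/kg in 5% DMA in water; oral 10 mg/kg in 0.5% MC. Plasma is processed by protein precipitation and analysed by LC–MS/MS using an acetonitrile/0.1% formic acid gradient. Values are means of the three animals.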
# [10] = Drug level in C57BL/6 mouse plasma at 10 mg/kg, po after 1 hrs; format: ADME, organism-based
# Procedure, shortened: (§2)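 C57BL/6 mice (n=3) dosed orally at 10 mg/kg in 0.5% MC. Plasma and brain are sampled at 1, 2 and 4 h. Brain is homogenized in 3 volumes of saline, then acetonitrile protein precipitation; plasma is likewise precipitated. Both are analysed by LC–MS/MS and reported as means.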
# NCI-H209 = assay: Potentiation of TMZ-induced antitumor activity against human NCI-H209 cells xenografted in BALB/c nude mouse assessed as PR rate at […], po BID for 28 days and co-treated with 50 mg/kg, po QD TMZ for 5 consecutive days at start of study and again 14 days later; format: functional; conditions: time 28 day
# [11] = Unbound fraction in rat plasma; format: ADME, cell-free
# [12] = Drug level in C57BL/6 mouse plasma at 10 mg/kg, po after 4 hrs; format: ADME, organism-based; procedure, shortened: as §2
# [13] = Toxicity in BALB/c nude mouse xenografted with human MDA-MB-436 cells assessed as effect on animal mortality at 1.6 to […], po BID for 28 days followed by treatment was interruption and monitored for additional 2 months; format: organism-based; conditions: in vivo, dose 1.6-3.1 mg/kg, time 28 day
# Sequence of Organic anion transporter 3 (Q8TCC7 whole entry): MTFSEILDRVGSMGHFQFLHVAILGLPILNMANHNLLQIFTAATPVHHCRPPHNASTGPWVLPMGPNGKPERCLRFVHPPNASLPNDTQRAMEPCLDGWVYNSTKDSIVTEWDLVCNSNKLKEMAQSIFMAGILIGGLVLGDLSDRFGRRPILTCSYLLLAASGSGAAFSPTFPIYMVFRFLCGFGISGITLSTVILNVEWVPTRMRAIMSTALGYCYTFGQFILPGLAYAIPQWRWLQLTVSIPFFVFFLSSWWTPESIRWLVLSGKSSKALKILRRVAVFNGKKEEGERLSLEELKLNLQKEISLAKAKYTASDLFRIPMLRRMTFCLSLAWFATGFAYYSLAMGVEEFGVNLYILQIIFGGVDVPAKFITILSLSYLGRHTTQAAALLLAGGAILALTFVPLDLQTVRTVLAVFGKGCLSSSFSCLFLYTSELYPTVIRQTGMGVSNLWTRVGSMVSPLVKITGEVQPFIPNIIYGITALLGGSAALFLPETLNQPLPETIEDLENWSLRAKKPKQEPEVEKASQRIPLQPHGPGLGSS
smiles,measurement,setting,value
C[C@]12CCCN1CC1=NNC(=O)c3cc(F)cc4[nH]c2c1c34 [PAMIPARIB],fraction unbound,[1],0.21
same,IC50,[2],23.9 µM
same,microsomal CLint,[3],7.2 µL/min/mg
same,Vd,[4],5.65 L/kg
same,half-life,[5],124 min
same,AUC(0-inf),[6],1480 ng·h/mL
same,BPR,[7],17.4%
same,BPR,[8],19.1%
same,CL,[9],29.9 mL/kg/min
same,concentration at 1 h,[10],3530 ng/mL
same,Activity,NCI-H209,50%
same,fraction unbound,[11],0.151
same,concentration at 4 h,[12],707 ng/mL
same,Activity,[13],Non-Toxic

# — ChEMBL document CHEMBL4673340 (J Med Chem, 2020)
